Results: article PMC12988600 (AAPS PharmSciTech, 2019)
In brackets after ≈: the same amount, converted by molar mass.

Tests used:
[1] = In vitro dissolution, USP apparatus II; format: physicochemical; conditions: within 5 min
How it was run: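 USP II paddle dissolution at 37 ± 0.5°C and 75 rpm in 500 ml of 0.1 N HCl, FaSSIF or FeSSIF. Plain drug or liquisolid formulation was added at 50 mg drug-equivalent. Aliquots were taken at […], with the medium replaced each time. Samples were centrifuged at 10,000 rpm for 10 min and the supernatant was quantified by HPLC-DAD at 246 nm.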

[2] = test system: ERL-resistant HCC827 cells; experiment: In vitro cytotoxicity, crystal violet; format: cell-based; conditions: 48 h
[3] = Saturation solubility of ERL batches in water; format: physicochemical
[4] = human; cited from earlier work
HCC 827/ERL cells = experiment: Annexin V-FITC apoptosis assay, flow cytometry; format: cell-based; conditions: HCC827/ERL cells, 48 h, VA 0.5 mM where present

Structure (SMILES) | % drug dissolved ([1]; FaSSIF) | % drug dissolved ([1]; FeSSIF) | % cell killing ([2]; 25 μM (highest concentration)) | solubility at 24 h [3] | Absorbed after oral administration [4] | Cell killing ([2]; 0.5 mM) | Apoptotic cells (HCC 827/ERL cells)
C#Cc1cccc(Nc2ncnc3cc(OCCOC)c(OCCOC)cc23)c1 [ERL, Erlotinib] | 1.1% | 13% | < 15% | 0.7 µg/mL (≈ 1.78 µM) | about 60% | – | –
CCCC(CCC)C(=O)O [VA, 2-propylpentanoic acid] | – | – | – | – | – | did not show significant cell killing | poor apoptotic effect
